In the M2OR odorant receptor database:

biological target: T1, UniProt Q924H8; conditions: stereoisomer not certain
T1 sequence (whole entry): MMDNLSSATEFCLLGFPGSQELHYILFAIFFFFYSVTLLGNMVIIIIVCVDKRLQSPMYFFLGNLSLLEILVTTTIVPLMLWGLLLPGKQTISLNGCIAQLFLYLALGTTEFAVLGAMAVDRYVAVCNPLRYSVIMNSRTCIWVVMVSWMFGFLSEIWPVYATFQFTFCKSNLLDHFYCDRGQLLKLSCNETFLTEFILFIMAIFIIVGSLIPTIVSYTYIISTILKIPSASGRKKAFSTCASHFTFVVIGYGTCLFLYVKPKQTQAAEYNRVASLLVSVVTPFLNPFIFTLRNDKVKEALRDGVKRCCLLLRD
Summary of the method: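 Each entry records the cell line, G-protein, co-transfected protein and tags used. Methods varied with the source, often transient luciferase assays in mammalian cell lines. A receptor–molecule pair is called responsive (active) if the original authors judged its signal statistically different from baseline and non-responsive (inactive) otherwise.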

Odorant receptor agonist call, inactive:
CC(C)CS
CC(C)CCN
OCCCCCCCCCO
COC(OC)c1ccccc1
COc1nccnc1C
Cc1occc1SSc1ccoc1C
CCCCCCCCCCCO
CC(=O)C=CC1=C(C)CCCC1(C)C
c1ccc2ncccc2c1
CCCCCC=CCCC=O
COc1ccccc1
CCCCCCCCCC=CC=O
Cc1ccc(OC(=O)C(C)C)cc1
C=CC(=O)CCCCC
Cc1c(C)c(C)c(C=O)c(C)c1C
CCc1ncc(C)nc1CC
CC=Cc1ccc(OC)cc1
CC(CC=O)CCCC(C)(C)O (stereo unspecified)
Cc1ccc2c(c1)OCC(=O)CO2
O=C(OCc1ccccc1)c1ccccc1O
CCC=CCCCCC=O
C=CC(C)=CCC=C(C)CCC=C(C)C
CCOC(=O)C(C)CC (stereo unspecified)
CCCC=O
CCCCCCC(C)O (stereo unspecified)
CC(=O)OCc1ccc2c(c1)OCO2
CC1(C)CC(=O)CC(=O)C1
CCCCCCCOC(=O)C(C)C
CC=CC(=O)C1=C(C)CCCC1(C)C
C=C(C)C1CCC(C)C(O)C1 (stereo unspecified)
OCCc1ccccc1
CCc1occc(=O)c1O
CCCCCC(=Cc1ccccc1)C(OC)OC
CCc1ccc(O)cc1
Cc1ccc(C(C)C)cc1
C=CC(=C)CCC=C(C)CCC=C(C)C
